# Test results as given in ChEMBL document CHEMBL3120119, “Development of novel tetrahydrothieno[2,3-c]pyridine-3-carboxamide based Mycobacterium tuberculosis pantothenate synthetase inhibitors: molecular hybridization from known antimycobacterial leads” (Bioorg Med Chem, 2014).
# What was measured:
# [1] = test system: Mycobacterium tuberculosis; assay: Antimycobacterial activity against Mycobacterium tuberculosis H37Rv ATCC 27294 after 28 days by agar dilution method; assay type: functional; details: H37Rv ATCC 27294, 672 h
# Procedure, shortened: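 Agar dilution on Middlebrook 7H11 agar tubes with OADC, drug 50 to 0.78 µg/mL, in duplicate. Inoculum from fresh slants adjusted to 1 mg/mL wet weight in 0.05% Tween 80 saline, diluted 10^-2 (~10^7 cfu/mL); 5 µL spotted. Incubated 37 °C, MIC read after 28 days.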
# Pantothenate synthetase = target: T1, Pantothenate synthetase (Mycobacterium tuberculosis, UniProt P9WIL5); assay: Inhibition of Mycobacterium tuberculosis pantothenate synthetase expressed in Escherichia coli BL21 (DE3)
# T1 sequence (P9WIL5 whole entry): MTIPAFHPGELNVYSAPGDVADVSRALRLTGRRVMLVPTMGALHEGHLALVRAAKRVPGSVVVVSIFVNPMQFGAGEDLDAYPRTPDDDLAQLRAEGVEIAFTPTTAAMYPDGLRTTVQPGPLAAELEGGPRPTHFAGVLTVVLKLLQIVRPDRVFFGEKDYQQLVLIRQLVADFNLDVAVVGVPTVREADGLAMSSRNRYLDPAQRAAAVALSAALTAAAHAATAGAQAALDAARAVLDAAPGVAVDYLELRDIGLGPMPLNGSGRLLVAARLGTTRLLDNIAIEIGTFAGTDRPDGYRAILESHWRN
# Procedure, shortened: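 panC (Rv3602c) cloned into E. coli BL21(DE3). Coupled assay: reagent mix of NADH, pantoic acid, β-alanine, ATP, phosphoenolpyruvate, MgCl2, myokinase, pyruvate kinase, lactate dehydrogenase; reaction started with PS; A340 read every 12 s for 120 s.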
# [2] = Cytotoxicity against mouse RAW264.7 cells at 50 uM after 72 hrs by MTT assay; assay type: cell-based; details: read-out: INH
# [3] = target: T2, Pantothenate synthetase (Mycobacterium tuberculosis) (UniProt P9WIL5); assay: Binding affinity to Mycobacterium tuberculosis pantothenate synthetase expressed in Escherichia coli BL21 (DE3) assessed as increase in thermal stability
# T2 sequence (whole entry): T1 sequence (P9WIL5 whole entry)
# Procedure, shortened: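 Differential scanning fluorimetry: protein–ligand complexes heated from 25 °C to 95 °C in 0.1 °C steps with SYPRO Orange dye; melting temperature shift relative to native protein recorded.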
SMILES,MIC [1] [µM],IC50 (Pantothenate synthetase) [µM],"cytotoxicity at 72 h, 50 µM [2] [%]",Tm [3] [°C]
NC(=O)c1c(NC(=O)c2ccc([N+](=O)[O-])o2)sc2c1CCN(S(=O)(=O)c1ccc(Br)cc1)C2,45,> 25,–,–
NC(=O)c1c(NC(=O)c2ccc([N+](=O)[O-])s2)sc2c1CCN(C(=S)Nc1ccc(F)cc1)C2,12.3,10.2,26.8,–
NC(=O)c1c(NC(=O)c2ccc([N+](=O)[O-])s2)sc2c1CCN(C(=O)Nc1ccc(Cl)cc1)C2,12.3,10.2,24.4,–
NC(=O)c1c(NC(=O)c2ccc([N+](=O)[O-])s2)sc2c1CCN(C(=S)Nc1ccc([N+](=O)[O-])cc1)C2,11.7,9.11,28.6,–
NC(=O)c1c(NC(=O)c2ccc([N+](=O)[O-])o2)sc2c1CCN(C(=S)NCc1ccccc1)C2,26.5,17,18.1,–
CC(=O)c1ccc(S(=O)(=O)N2CCc3c(sc(NC(=O)c4ccc([N+](=O)[O-])o4)c3C(N)=O)C2)cc1,48.2,> 25,–,–
NC(=O)c1c(NC(=O)c2ccc([N+](=O)[O-])o2)sc2c1CCN(C(=O)Nc1ccc(Cl)cc1)C2,51,> 25,–,–
NC(=O)c1c(NC(=O)c2ccc([N+](=O)[O-])s2)sc2c1CCN(C(=O)Nc1ccc([N+](=O)[O-])cc1)C2,12.1,9.68,33.6,–
CC[C@@H](CO)NCCN[C@@H](CC)CO [ETHAMBUTOL],7.64,> 25,–,–
NC(=O)c1c(NC(=O)c2ccc([N+](=O)[O-])o2)sc2c1CCN(S(=O)(=O)c1ccc(F)cc1)C2,25.2,17.6,22.1,–
NC(=O)c1c(NC(=O)c2ccc([N+](=O)[O-])o2)sc2c1CCN(C(=S)Nc1ccc(Cl)cc1)C2,24.7,19.2,24.7,–
COc1ccc(NC(=O)N2CCc3c(sc(NC(=O)c4ccc([N+](=O)[O-])o4)c3C(N)=O)C2)cc1,53.2,15.1,–,–
COc1ccc(NC(=O)N2CCc3c(sc(NC(=O)c4ccc([N+](=O)[O-])s4)c3C(N)=O)C2)cc1,24.9,14.5,20.9,–
NC(=O)c1c(NC(=O)c2ccc([N+](=O)[O-])o2)sc2c1CCN(C(=O)NCc1ccccc1)C2,26.6,14.1,24.3,–
NC(=O)c1c(NC(=O)c2ccc([N+](=O)[O-])s2)sc2c1CCN(C(=S)NCc1ccccc1)C2,19.9,13.2,22.2,–
CC(=O)c1ccc(S(=O)(=O)N2CCc3c(sc(NC(=O)c4ccc([N+](=O)[O-])s4)c3C(N)=O)C2)cc1,46.7,> 25,–,–
COc1ccc(S(=O)(=O)N2CCc3c(sc(NC(=O)c4ccc([N+](=O)[O-])o4)c3C(N)=O)C2)cc1,24.6,20.3,19.4,–
NNC(=O)c1ccncc1 [ISONIAZID],0.72,> 25,–,–
NC(=O)c1c(NC(=O)c2ccc([N+](=O)[O-])o2)sc2c1CCN(S(=O)(=O)c1ccc([N+](=O)[O-])cc1)C2,47.9,> 25,–,–
NC(=O)c1c(NC(=O)c2ccc([N+](=O)[O-])s2)sc2c1CCN(S(=O)(=O)c1ccc(Br)cc1)C2,21.9,14.2,26.8,–
NC(=O)c1c(NC(=O)c2ccc([N+](=O)[O-])s2)sc2c1CCN(S(=O)(=O)c1ccc([N+](=O)[O-])cc1)C2,9.28,5.87,29.2,50.4
NC(=O)c1c(NC(=O)c2ccc([N+](=O)[O-])s2)sc2c1CCN(C(=S)Nc1ccc(Cl)cc1)C2,11.9,6.28,21.4,–
NC(=O)c1c(NC(=O)c2ccc([N+](=O)[O-])s2)sc2c1CCN(S(=O)(=O)c1ccc(F)cc1)C2,12.2,11.7,30.2,–
COc1ccc(S(=O)(=O)N2CCc3c(sc(NC(=O)c4ccc([N+](=O)[O-])s4)c3C(N)=O)C2)cc1,23.9,19,24.5,–
NC(=O)c1c(NC(=O)c2ccc([N+](=O)[O-])o2)sc2c1CCN(C(=S)Nc1ccc([N+](=O)[O-])cc1)C2,24.2,18.7,28.2,–
NC(=O)c1c(NC(=O)c2ccc([N+](=O)[O-])s2)sc2c1CCN(C(=O)NCc1ccccc1)C2,25.7,18.2,26.1,–
CC(=O)N1CCc2c(sc(NC(=O)c3cccs3)c2C(N)=O)C1,9.15,> 25,–,–
NC(=O)c1c(NC(=O)c2ccc([N+](=O)[O-])o2)sc2c1CCN(C(=S)Nc1ccc(F)cc1)C2,25.5,20.9,28.1,–
NC(=O)c1c(NC(=O)c2ccc([N+](=O)[O-])o2)sc2c1CCN(C(=O)Nc1ccc([N+](=O)[O-])cc1)C2,24.9,19.8,36.1,–
